From ChEMBL document CHEMBL4219164, “Design, synthesis and biological evaluation of novel 3-substituted pyrazolopyrimidine derivatives as potent Bruton's tyrosine kinase (BTK) inhibitors” (Bioorg Med Chem, 2018)

Tests used:
[1] = target: Tyrosine-protein kinase BTK (Homo sapiens, UniProt Q06187); assay: Inhibition of full length human N-terminal GST-tagged BTK (2 to 659 residues) expressed in baculovirus expression system using biotinylated substrate after 50 mins by HTRF assay
Ramos = assay: Antiproliferative activity against human Ramos cells after 48 hrs by CCK8-based assay; type: functional, cell-based
Raji = assay: Antiproliferative activity against human Raji cells after 48 hrs by CCK8-based assay; type: functional, cell-based
How it was run: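 CCK-8 viability readout. Cells were seeded at 2000–3000 per well and held 24 h at 37 °C in 5% CO2, then exposed to compound at five concentrations within 1.25–40 μM, each in triplicate. CCK-8 was added for a further 1–4 h and absorbance read at 450 nm, with cell number set to give 0.5–1.2. IC50 was taken as the mean of at least three experiments.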

Chain of Tyrosine-protein kinase BTK (Q06187 whole entry, the tested form may be a part): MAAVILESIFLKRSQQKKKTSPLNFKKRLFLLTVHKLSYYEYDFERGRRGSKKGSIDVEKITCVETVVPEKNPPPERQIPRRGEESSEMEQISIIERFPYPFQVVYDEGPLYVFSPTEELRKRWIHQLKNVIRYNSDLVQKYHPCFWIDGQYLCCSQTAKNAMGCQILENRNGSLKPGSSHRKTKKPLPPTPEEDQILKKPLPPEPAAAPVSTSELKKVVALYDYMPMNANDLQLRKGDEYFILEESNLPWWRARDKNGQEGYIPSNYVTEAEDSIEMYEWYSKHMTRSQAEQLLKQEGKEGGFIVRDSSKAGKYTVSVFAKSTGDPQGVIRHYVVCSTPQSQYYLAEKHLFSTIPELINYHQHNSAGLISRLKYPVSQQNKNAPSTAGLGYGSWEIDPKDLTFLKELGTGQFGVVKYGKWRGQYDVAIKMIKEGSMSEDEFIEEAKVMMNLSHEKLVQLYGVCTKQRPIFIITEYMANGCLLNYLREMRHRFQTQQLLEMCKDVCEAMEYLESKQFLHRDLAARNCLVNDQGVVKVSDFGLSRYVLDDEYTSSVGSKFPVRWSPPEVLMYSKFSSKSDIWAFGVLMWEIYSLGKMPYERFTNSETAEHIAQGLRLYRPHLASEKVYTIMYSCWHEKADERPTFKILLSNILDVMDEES

SMILES	IC50 [1] [nM]	IC50 (Ramos) [µM]	IC50 (Raji) [nM]
C=CC(=O)N1CCC[C@@H](n2nc(C#CCOc3ccc(OC)cc3)c3c(N)ncnc32)C1	89.6	–	–
C=CC(=O)N1CCC[C@@H](n2nc(CCCOc3ccccc3)c3c(N)ncnc32)C1	22.2	–	–
C=CC(=O)N1CCC[C@@H](n2nc(C#CCOc3cccc(Cl)c3)c3c(N)ncnc32)C1	18.1	> 40	2280
C=CC(=O)N1CCC[C@@H](n2nc(/C=C/COc3ccccc3)c3c(N)ncnc32)C1	11.3	–	–
C=CC(=O)N1CCC[C@@H](n2nc(C#CCOc3ccccc3C)c3c(N)ncnc32)C1	49.2	–	–
C=CC(=O)N1CCC[C@@H](n2nc(C#CCSc3ccccc3)c3c(N)ncnc32)C1	11	37.2	2720
C=CC(=O)N1CCC[C@@H](n2nc(C#CCOc3ccccc3)c3c(N)ncnc32)C1	7.95	8.91	1800
C=CC(=O)N1CCC[C@@H](n2nc(C#CCc3ccccc3)c3c(N)ncnc32)C1	102	–	–
C=CC(=O)N1CCC[C@@H](n2nc(C#CCOc3cccc(C(F)(F)F)c3)c3c(N)ncnc32)C1	209	–	–
C=CC(=O)N1CCC[C@@H](n2nc(C#CCOc3ccc(C)cc3)c3c(N)ncnc32)C1	26.9	–	–
C=CC(=O)N1CCC[C@@H](n2nc(C#CCNc3ccccc3)c3c(N)ncnc32)C1	18.1	18.2	> 40000
C=CC(=O)N1CCC[C@@H](n2nc(C#CCOc3cccc(OC)c3)c3c(N)ncnc32)C1	9.84	> 40	1690
C=CC(=O)N1CCC[C@@H](n2nc(C#CCOc3cccc(C)c3)c3c(N)ncnc32)C1	20.8	–	–
C=CC(=O)N1CCC[C@@H](n2nc(C#CCOc3cccc(C(C)C)c3)c3c(N)ncnc32)C1	45.4	–	–
C=CC(=O)N1CCC[C@@H](n2nc(C#CCCc3ccccc3)c3c(N)ncnc32)C1	15.9	> 40	1620
C=CC(=O)N1CCC[C@@H](n2nc(C#CCCOc3ccccc3)c3c(N)ncnc32)C1	39.8	–	–
C=CC(=O)N1CCC[C@@H](n2nc(C#CCOc3ccccc3OC)c3c(N)ncnc32)C1	38.2	–	–
C=CC(=O)N1CCC[C@@H](n2nc(/C=C\COc3ccccc3)c3c(N)ncnc32)C1	23.2	14.6	> 40000
C=CC(=O)N1CCC[C@@H](n2nc(-c3ccc(Oc4ccccc4)cc3)c3c(N)ncnc32)C1 [IBRUTINIB]	–	–	1490
